Experimental data: ChEMBL document CHEMBL4689842, “EUbOPEN Chemogenomics Library wave 1” (2021)

Test system: Fibroblast
Assay: Multiplex assay against human fibroblast
Type: toxicity, cell-based
Outline: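 Per cents of healthy-nucleus cells form the tubulin, mitochondrial-mass and membrane-permeability phenotype values. Live cells were stained at seeding with Hoechst33342, BioTracker Green Microtubule Cytoskeleton Dye, MitoTracker Red and Annexin V Alexa Fluor 680. After compound addition they were imaged on a CQ1 microscope at 37°C and 5% CO2, and CellPathfinder machine-learning gating split them into Hoechst high-intensity objects or normal cells, normal cells into healthy, pyknosed or fragmented nuclei, and pyknosed cells into mitotic or apoptotic.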

[1] = 12 h, 1 µM, compound concentration 1 uM, replicate 1
[2] = 12 h, 1 µM, compound concentration 1 uM, replicate 2
[3] = 12 h, 10 µM, compound concentration 10 uM, replicate 1
[4] = 12 h, 10 µM, compound concentration 10 uM, replicate 2
[5] = 24 h, 1 µM, compound concentration 1 uM, replicate 1
[6] = 24 h, 1 µM, compound concentration 1 uM, replicate 2
[7] = 24 h, 10 µM, compound concentration 10 uM, replicate 1
[8] = 24 h, 10 µM, compound concentration 10 uM, replicate 2
[9] = 48 h, 1 µM, compound concentration 1 uM, replicate 1
[10] = 48 h, 1 µM, compound concentration 1 uM, replicate 2
[11] = 48 h, 10 µM, compound concentration 10 uM, replicate 1
[12] = 48 h, 10 µM, compound concentration 10 uM, replicate 2

CN1CCN(CCOc2cc(OC3CCOCC3)c3c(Nc4c(Cl)ccc5c4OCO5)ncnc3c2)CC1 [SARACATINIB]
Population Apoptotic (%) [1]: 59%
Population Fragmented Nuclei (%) [1]: 22%
Population Healthy Nuclei (%) [1]: 49%
Population Hoechst High Intensity Objects (%) [1]: 10%
Population Membrane Permeable-Phenotype (%) [1]: 24%
Population Mitochondria Different-Phenotype (%) [1]: 9%
Population Mitotic Cells (%) [1]: 40%
Population Normal (%) [1]: 89%
Population Pyknosed Nuclei (%) [1]: 27%
Population Tubulin-Different-Phenotype (%) [1]: 43%
Population Apoptotic (%) [2]: 70%
Population Fragmented Nuclei (%) [2]: 9%
Population Healthy Nuclei (%) [2]: 72%
Population Membrane Permeable-Phenotype (%) [2]: 0%
Population Mitochondria Different-Phenotype (%) [2]: 23%
Population Mitotic Cells (%) [2]: 30%
Population Normal (%) [2]: 90%
Population Pyknosed Nuclei (%) [2]: 18%
Population Tubulin-Different-Phenotype (%) [2]: 10%
Population Apoptotic (%) [3]: 60%
Population Fragmented Nuclei (%) [3]: 20%
Population Healthy Nuclei (%) [3]: 57%
Population Hoechst High Intensity Objects (%) [3]: 13%
Population Membrane Permeable-Phenotype (%) [3]: 16%
Population Mitochondria Different-Phenotype (%) [3]: 21%
Population Mitotic Cells (%) [3]: 39%
Population Normal (%) [3]: 86%
Population Pyknosed Nuclei (%) [3]: 21%
Population Tubulin-Different-Phenotype (%) [3]: 91%
Population Apoptotic (%) [4]: 75%
Population Fragmented Nuclei (%) [4]: 9%
Population Healthy Nuclei (%) [4]: 71%
Population Hoechst High Intensity Objects (%) [4]: 7%
Population Membrane Permeable-Phenotype (%) [4]: 21%
Population Mitochondria Different-Phenotype (%) [4]: 100%
Population Mitotic Cells (%) [4]: 25%
Population Normal (%) [4]: 92%
Population Pyknosed Nuclei (%) [4]: 18%
Population Tubulin-Different-Phenotype (%) [4]: 100%
Population Apoptotic (%) [5]: 47%
Population Fragmented Nuclei (%) [5]: 22%
Population Healthy Nuclei (%) [5]: 61%
Population Hoechst High Intensity Objects (%) [5]: 12%
Population Membrane Permeable-Phenotype (%) [5]: 17%
Population Mitochondria Different-Phenotype (%) [5]: 6%
Population Mitotic Cells (%) [5]: 52%
Population Normal (%) [5]: 87%
Population Pyknosed Nuclei (%) [5]: 16%
Population Tubulin-Different-Phenotype (%) [5]: 35%
Population Apoptotic (%) [6]: 50%
Population Fragmented Nuclei (%) [6]: 14%
Population Healthy Nuclei (%) [6]: 67%
Population Hoechst High Intensity Objects (%) [6]: 8%
Population Membrane Permeable-Phenotype (%) [6]: 6%
Population Mitochondria Different-Phenotype (%) [6]: 13%
Population Mitotic Cells (%) [6]: 50%
Population Normal (%) [6]: 91%
Population Pyknosed Nuclei (%) [6]: 18%
Population Tubulin-Different-Phenotype (%) [6]: 4%
Population Apoptotic (%) [7]: 50%
Population Fragmented Nuclei (%) [7]: 32%
Population Healthy Nuclei (%) [7]: 57%
Population Hoechst High Intensity Objects (%) [7]: 26%
Population Membrane Permeable-Phenotype (%) [7]: 11%
Population Mitochondria Different-Phenotype (%) [7]: 22%
Population Mitotic Cells (%) [7]: 50%
Population Normal (%) [7]: 73%
Population Pyknosed Nuclei (%) [7]: 10%
Population Tubulin-Different-Phenotype (%) [7]: 89%
Population Apoptotic (%) [8]: 85%
Population Fragmented Nuclei (%) [8]: 11%
Population Healthy Nuclei (%) [8]: 54%
Population Hoechst High Intensity Objects (%) [8]: 8%
Population Membrane Permeable-Phenotype (%) [8]: 21%
Population Mitochondria Different-Phenotype (%) [8]: 96%
Population Mitotic Cells (%) [8]: 14%
Population Normal (%) [8]: 91%
Population Pyknosed Nuclei (%) [8]: 34%
Population Tubulin-Different-Phenotype (%) [8]: 93%
Population Apoptotic (%) [9]: 55%
Population Fragmented Nuclei (%) [9]: 40%
Population Healthy Nuclei (%) [9]: 52%
Population Hoechst High Intensity Objects (%) [9]: 10%
Population Membrane Permeable-Phenotype (%) [9]: 11%
Population Mitochondria Different-Phenotype (%) [9]: 2%
Population Mitotic Cells (%) [9]: 44%
Population Normal (%) [9]: 89%
Population Pyknosed Nuclei (%) [9]: 6%
Population Tubulin-Different-Phenotype (%) [9]: 31%
Population Apoptotic (%) [10]: 66%
Population Fragmented Nuclei (%) [10]: 31%
Population Healthy Nuclei (%) [10]: 66%
Population Hoechst High Intensity Objects (%) [10]: 41%
Population Membrane Permeable-Phenotype (%) [10]: 15%
Population Mitochondria Different-Phenotype (%) [10]: 1%
Population Mitotic Cells (%) [10]: 33%
Population Normal (%) [10]: 58%
Population Pyknosed Nuclei (%) [10]: 2%
Population Tubulin-Different-Phenotype (%) [10]: 51%
Population Apoptotic (%) [11]: 71%
Population Fragmented Nuclei (%) [11]: 31%
Population Healthy Nuclei (%) [11]: 62%
Population Hoechst High Intensity Objects (%) [11]: 35%
Population Membrane Permeable-Phenotype (%) [11]: 8%
Population Mitochondria Different-Phenotype (%) [11]: 13%
Population Mitotic Cells (%) [11]: 28%
Population Normal (%) [11]: 64%
Population Pyknosed Nuclei (%) [11]: 6%
Population Tubulin-Different-Phenotype (%) [11]: 89%
Population Apoptotic (%) [12]: 0%
Population Fragmented Nuclei (%) [12]: 44%
Population Healthy Nuclei (%) [12]: 55%
Population Hoechst High Intensity Objects (%) [12]: 27%
Population Membrane Permeable-Phenotype (%) [12]: 12%
Population Mitochondria Different-Phenotype (%) [12]: 23%
Population Mitotic Cells (%) [12]: 0%
Population Normal (%) [12]: 72%
Population Pyknosed Nuclei (%) [12]: 0%
Population Tubulin-Different-Phenotype (%) [12]: 93%
